CHRM5 agonist: CHRM5 agonism in calcium assay; activation, % at 3 µM; actives 0.19% (n = 360,000); AID 624037; CHO-K1 hM5 cells, Fluo-8 calcium fluorescence; 0% DMSO wells, 100% maximal acetylcholine response; P08912;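 active = activation above the run's mean over test compounds plus 3 SD, cut at about 23% in these data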;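 note: signal is peak over basal fluorescence ratio across the kinetic read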
CHRM4 agonist: agonists of human muscarinic M4 receptor (CHRM4). P08173. CHO-K1 hM4/Gqi5, Fluo-8 calcium fluorescence; vehicle 0%, full acetylcholine response 100%. activation, % at 3 µM. actives 0.14% (n = 360,000). AID 624127;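 active = activation above the run mean over all test wells plus 3 SD, cut at about 32% in these data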;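 note: peak over basal fluorescence ratio per well then scaled between controls; 0% = DMSO wells and 100% = acetylcholine at EC100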
Target sequence (P08173 whole entry, looked up): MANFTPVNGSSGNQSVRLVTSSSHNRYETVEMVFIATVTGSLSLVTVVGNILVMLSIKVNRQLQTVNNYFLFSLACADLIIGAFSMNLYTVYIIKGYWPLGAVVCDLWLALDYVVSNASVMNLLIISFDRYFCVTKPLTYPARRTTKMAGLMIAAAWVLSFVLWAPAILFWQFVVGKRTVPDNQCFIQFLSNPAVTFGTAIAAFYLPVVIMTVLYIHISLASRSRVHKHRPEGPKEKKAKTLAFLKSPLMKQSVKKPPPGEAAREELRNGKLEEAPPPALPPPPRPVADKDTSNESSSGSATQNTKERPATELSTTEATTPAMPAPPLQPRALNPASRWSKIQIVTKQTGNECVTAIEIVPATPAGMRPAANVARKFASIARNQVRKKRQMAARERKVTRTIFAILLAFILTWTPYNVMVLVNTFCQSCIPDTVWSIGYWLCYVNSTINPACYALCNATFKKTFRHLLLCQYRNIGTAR
M4 PAM: positive allosteric modulators of human muscarinic M4 receptor. P08173. actives 0.4% (n = 360,000). CHO-K1 hM4/Gqi5, Fluo-8 calcium fluorescence, ACh EC20; 0% = ACh EC20, 100% = maximal ACh. activation, % at 3 µM;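 active = activation above its plate's cutoff, the mean activation of sample wells plus 3 SD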
CHRM5 PAM: CHRM5 positive allosteric modulation; P08912; CHO-K1 hM5, Fluo-8 calcium, ACh EC20 PAM; 0% = ACh EC20, 100% = ACh EC100; activation, % at 3 µM; actives 0.3% (n = 360,000); AID 624038;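 active = activation above the run cutoff, the mean activation of all test compounds plus 3 SD, cut at about 18% in these data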
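System: CHO-K1 cell line with stable human muscarinic M5 receptor expression | Also added: EC20 acetylcholine as agonist stimulus | Compound: One concentration, 3 µM final (nominal) | Timing: Fluo-8 loading 80 min at 37 °C plus 30 min room temperature | Measured by: Fluo-8 calcium dye fluorescence, kinetic read | Read-out basis: % activation, ACh-normalized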
CHRM5 antagonist: antagonists of human muscarinic M5 receptor (CHRM5); CHO-hM5 cells, Fluo-8 calcium fluorescence, ACh EC80; inhibition, % at 3 µM; actives 0.59% (n = 360,000);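 active = inhibition above a per-plate cutoff, the mean of that plate's test compounds plus 3 SD, cut at about 27% in these data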;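 note: 0% = acetylcholine EC80 with DMSO and 100% = DMSO without agonist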
M4 antag: blocks acetylcholine activation of human M4 receptor. P08173. actives 0.73% (n = 360,000). inhibition, % at 3 µM. AID 624125. CHO-hM4 cells, ACh EC80, Fluo-8 calcium fluorescence;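 active = inhibition above its plate's cutoff, the mean inhibition of sample wells plus 3 SD, cut at about 27% in these data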;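 note: 0% = acetylcholine EC80 with DMSO and 100% = DMSO without agonist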
Active calls of the source: *. This is a sample that favours compounds with a hit; in the whole collection about 1.9% have one here.

For CC(C)CN(C(=O)COC(=O)CCc1c[nH]c2ccccc12)c1c(N)n(Cc2ccccc2)c(=O)[nH]c1=O the results were CHRM5 agonist 1.0, CHRM4 agonist 1.9, M4 PAM 1.6, CHRM5 PAM 0.9, CHRM5 antagonist 7.0 and M4 antag -0.4.
`O=C(NCC1OCCCN1S(=O)(=O)c1ccc(F)cc1)C(=O)NC1CCCC1` (stereo not drawn) gave CHRM5 agonist -2.6, CHRM4 agonist 1.8, M4 PAM -1.9, CHRM5 PAM -2.0, CHRM5 antagonist 5.5 and M4 antag -2.4.
For COCCCNC(=O)Cn1c(=O)n(CC(=O)NCCc2ccc(OC)c(OC)c2)c(=O)c2sccc21 the results were CHRM5 agonist 1.0, CHRM4 agonist 0.5, M4 PAM 31.8, CHRM5 PAM 1.0, CHRM5 antagonist 8.4 and M4 antag -5.2.
Screening O=C(CCn1cccn1)Nc1ccc(-c2ccno2)cc1 returned CHRM5 agonist -3.8, CHRM4 agonist 1.3, M4 PAM 3.9, CHRM5 PAM 0.6, CHRM5 antagonist 3.3 and M4 antag -7.9.
For COC(=O)c1cc(NC(=O)/C=C/c2ccc3c(c2)OCO3)cc(C(=O)OC)c1 the results were CHRM5 agonist -0.6, CHRM4 agonist 5.5, M4 PAM 9.6, CHRM5 PAM 1.2, CHRM5 antagonist 10.4 and M4 antag 35.7*.
`Cc1cc(C)c2c(N)c(C(=O)c3ccc(Cl)cc3)sc2n1` gave CHRM5 agonist 0.0, CHRM4 agonist 11.2, M4 PAM 28.2*, CHRM5 PAM -5.7, CHRM5 antagonist 5.6 and M4 antag -1.9.
`COc1cc(CN2C[C@@H](CO)O[C@@H](n3cnc4c(NCC(C)C)ncnc43)C2)cc(OC)c1OC` gave CHRM5 agonist 1.6, CHRM4 agonist 2.3, M4 PAM 16.8*, CHRM5 PAM 1.9, CHRM5 antagonist 17.0 and M4 antag -11.3.
`O=C(/C=C/c1ccccc1)CC(O)(c1ccccc1)C(F)(F)C(F)F` (stereo not drawn) gave CHRM5 agonist -5.9, CHRM4 agonist -2.0, M4 PAM -32.7, CHRM5 PAM -9.5, CHRM5 antagonist 6.6 and M4 antag 46.9*.
For Cc1cccc(Cn2c(N3CCN(C)CC3)nc3c2c(=O)n(C)c(=O)n3C)c1 the results were CHRM5 agonist -2.1, CHRM4 agonist -0.5, M4 PAM -3.3, CHRM5 PAM 0.9, CHRM5 antagonist 0.4 and M4 antag 0.9.
`COc1ccccc1NC(=S)NCCc1ccc(S(N)(=O)=O)cc1` gave CHRM5 agonist 0.3, CHRM4 agonist 0.4, M4 PAM -3.0, CHRM5 PAM -1.5, CHRM5 antagonist 4.5 and M4 antag -8.1.
For CCN(CC)CC(O)CN1c2ccccc2Sc2ccccc21 (stereo not drawn) the results were CHRM5 agonist -6.2, CHRM4 agonist 5.0, M4 PAM -18.0, CHRM5 PAM -17.8, CHRM5 antagonist 38.6* and M4 antag 14.7.
CC(C)CNC(=O)NC(=O)COc1ncnc2sccc12 was read as CHRM5 agonist 1.9, CHRM4 agonist 1.1, M4 PAM 28.2*, CHRM5 PAM -4.0, CHRM5 antagonist 5.6 and M4 antag 11.9.
`O=c1oc(C2(O)CCCCC2)cc2ccc(/C=C/c3ccc(F)cc3)cc12` gave CHRM5 agonist 4.5, CHRM4 agonist 2.6, M4 PAM 1.6, CHRM5 PAM -5.5, CHRM5 antagonist 12.0 and M4 antag -0.3.
`O=C(Nc1ccc(F)cc1)Nc1cc(OCC(F)(F)F)cc(OCC(F)(F)F)c1` gave CHRM5 agonist 8.0, CHRM4 agonist 12.1, M4 PAM -12.9, CHRM5 PAM -17.7, CHRM5 antagonist 30.5* and M4 antag 18.9.
Screening NC(=O)CC(NC(=O)Cc1cccc2ccccc12)c1ccc(NCCOc2ccccc2)c([N+](=O)[O-])c1 (stereo not drawn) returned CHRM5 agonist 1.0, CHRM4 agonist 2.3, M4 PAM 27.5*, CHRM5 PAM 1.1, CHRM5 antagonist 5.5 and M4 antag 4.7.
O=C(CS(=O)(=O)c1ccccc1)Nc1ccccn1 was read as CHRM5 agonist -0.6, CHRM4 agonist 1.2, M4 PAM 0.7, CHRM5 PAM -3.6, CHRM5 antagonist -6.6 and M4 antag -11.9.
Screening CCn1c(C)c(C(C)=O)c(N2CCN(C(c3ccccc3)c3ccccc3)CC2)nc1=S returned CHRM5 agonist -6.6, CHRM4 agonist 10.6, M4 PAM -20.4, CHRM5 PAM -19.9, CHRM5 antagonist 24.9 and M4 antag 29.3*.
`Cc1ccnc(NC(=O)CCNC(=O)c2ccccc2Cl)c1` gave CHRM5 agonist -3.4, CHRM4 agonist 0.5, M4 PAM 21.4*, CHRM5 PAM -3.5, CHRM5 antagonist 7.6 and M4 antag -3.5.
Screening CN(CC(=O)Nc1ccccc1C(F)(F)F)C(=O)CSc1nnc(-c2ccncc2)n1C returned CHRM5 agonist -0.3, CHRM4 agonist 1.4, M4 PAM 9.3, CHRM5 PAM 0.0, CHRM5 antagonist 12.5 and M4 antag -10.4.
For Cc1cc2nc3c(=O)n(CCc4ccccc4)c(=O)[nH]c3nc2cc1N the results were CHRM5 agonist 31.9*, CHRM4 agonist 8.8, M4 PAM -1.7, CHRM5 PAM -6.7, CHRM5 antagonist 5.5 and M4 antag 0.1.
Screening OC(c1ccccc1)(C1CCCCC1)C(CN1CCOCC1)c1ccccc1 (stereo not drawn) returned CHRM5 agonist -5.6, CHRM4 agonist 2.2, M4 PAM 5.0, CHRM5 PAM 3.2, CHRM5 antagonist -5.6 and M4 antag -14.2.
Screening Fc1ccc(CN2CC[C@H]3C=CCc4cccc(c43)C2)cc1 returned CHRM5 agonist -5.9, CHRM4 agonist 6.8, M4 PAM -1.8, CHRM5 PAM 6.0, CHRM5 antagonist 2.9 and M4 antag -4.6.
Screening Cc1nn(CC(=O)Nc2nccs2)c(C)c1[N+](=O)[O-] returned CHRM5 agonist 1.6, CHRM4 agonist -0.1, M4 PAM 1.5, CHRM5 PAM -1.5, CHRM5 antagonist 7.8 and M4 antag 3.8.
CCOC(=O)N1CCN(c2ncnc3c2[nH]c2ccc(F)cc23)CC1 was read as CHRM5 agonist -1.1, CHRM4 agonist 11.9, M4 PAM -10.4, CHRM5 PAM -36.9, CHRM5 antagonist 1.3 and M4 antag 9.2.
For Cc1cccc2sc(N(CCCN(C)C)C(=O)c3ccc4ncsc4c3)nc12 the results were CHRM5 agonist -6.5, CHRM4 agonist 11.0, M4 PAM 33.8*, CHRM5 PAM -1.9, CHRM5 antagonist 10.7 and M4 antag 29.8*.
`Cc1cccc2c1N(CCCOc1ccccc1)C(=O)C2=O` gave CHRM5 agonist 27.0*, CHRM4 agonist 6.3, M4 PAM 1.6, CHRM5 PAM -1.4, CHRM5 antagonist 2.2 and M4 antag 2.1.

Screening data (PubChem)
